Reference: ChEMBL document CHEMBL1139903, “Formation of an enolate intermediate is required for the reaction catalyzed by 3-hydroxyacyl-CoA dehydrogenase” (Bioorg Med Chem Lett, 2007)

B1: Peroxisomal multifunctional enzyme type 2 (Rattus norvegicus), P97852 (protein)
chain: MASPLRFDGRVVLVTGAGGGLGRAYALAFAERGALVVVNDLGGDFKGVGKGSSAADKVVEEIRRRGGKAVANYDSVEAGEKLVKTALDTFGRIDVVVNNAGILRDRSFSRISDEDWDIIQRVHLRGSFQVTRAAWDHMKKQNYGRIIMTASASGIYGNFGQANYSAAKLGLLGLANTLVIEGRKNNIHCNTIAPNAGSRMTETVMPEDLVEALKPEYVAPLVLWLCHESCEENGGLFEVGAGWIGKLRWERTLGAIVRKRNQPMTPEAVRDNWVKICDFSNASKPKSIQESTGGIIEVLHKIDSEGISQNHTGQVASADASGFAGVVGHKLPSFSSSYTELQCIMYALGVGASVKNPKDLKFVYEGSADFSCLPTFGVIVAQKSLMSGGLAEVPGLSINFAKVLHGEQYLELYKPLPRSGELKCEAVIADILDKGSGIVIVMDVYSYSGKELICYNQFSVFVVGSGGFGGKRTSEKLKAAVAVPSRPPDAVLRDTTSLNQAALYRLSGDSNPLHIDPSFASIAGFEKPILHGLCTFGFSARHVLQQFADNDVSRFKAIKVRFAKPVYPGQTLQTEMWKEGNRIHFQTKVQETGDIVISNAYVDLVPTSGVSAQTPSEGGALQSALVFGEIGRRLKDVGREVVKKVNAVFEWHITKNGNVAAKWTIDLKNGSGEVYQGPAKGSADTTITISDEDFMEVVLGKLNPQNAFFSGRLKARGNIMLSQKLQMILKDYAKL

Key:
[1] = species: Rattus norvegicus; assay: Activity of rat 3-hydroxyacyl-CoA dehydrogenase S137A mutant
Method in brief: (§1)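 Rat liver HAD enzymes (wild-type, Asn208Ala, Ser137Ala) were incubated with 3-hydroxyacyl-CoA substrates or fluorinated analogs and NAD⁺ cofactor, so the forward reaction oxidizes the 3-hydroxyl to a keto group while NAD⁺ is reduced to NADH. Kinetic studies derived parameters including Vmax.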

[2] = species: Rattus norvegicus; assay: Activity of rat 3-hydroxyacyl-CoA dehydrogenase N208A mutant; method in brief: as §1
[3] = substrate: CCCCCC(O)C(F)C(=O)SCCNC(=O)CCNC(=O)[C@H](O)C(C)(C)COP(=O)(O)OP(=O)(O)OC[C@H]1O[C@@H](n2cnc3c(N)ncnc32)[C@H](O)[C@@H]1OP(=O)(O)O; assay: (§2) Activity of rat 3-hydroxyacyl-CoA dehydrogenase; method in brief: as §1
[4] = substrate: CCCCCC(O)CC(=O)SCCNC(=O)CCNC(=O)[C@H](O)C(C)(C)COP(=O)(O)OP(=O)(O)OC[C@H]1O[C@@H](n2cnc3c(N)ncnc32)[C@H](O)[C@@H]1OP(=O)(O)O; assay: as §2; method in brief: as §1
[5] = substrate: CCC/C=C/C(O)CC(=O)SCCNC(=O)CCNC(=O)[C@H](O)C(C)(C)COP(=O)(O)OP(=O)(O)OC[C@H]1O[C@@H](n2cnc3c(N)ncnc32)[C@H](O)[C@@H]1OP(=O)(O)O; assay: as §2; method in brief: as §1
[6] = substrate: CCC/C=C/C(O)C(F)C(=O)SCCNC(=O)CCNC(=O)[C@H](O)C(C)(C)COP(=O)(O)OP(=O)(O)OC[C@H]1O[C@@H](n2cnc3c(N)ncnc32)[C@H](O)[C@@H]1OP(=O)(O)O; assay: as §2; method in brief: as §1

| Molecule | Km [1] [µM] | Vmax [1] [µmol/min/mg] | Km [2] [µM] | Vmax [2] [µmol/min/mg] | Km [3] [µM] | Km [4] [µM] | Vmax [4] [µmol/min/mg] | Km [5] [µM] | Vmax [5] [µmol/min/mg] | Km [6] [µM] | Vmax [6] [µmol/min/mg] |
| --- | --- | --- | --- | --- | --- | --- | --- | --- | --- | --- | --- |
| CCC/C=C/C(O)CC(=O)SCCNC(=O)CCNC(=O)[C@H](O)C(C)(C)COP(=O)(O)OP(=O)(O)OC[C@H]1O[C@@H](n2cnc3c(N)ncnc32)[C@H](O)[C@@H]1OP(=O)(O)O (some centres not stated) | 53.2 | 0.46 | 49.6 | 1.08 | – | – | – | – | – | – | – |
| CCCCCC(O)CC(=O)SCCNC(=O)CCNC(=O)[C@H](O)C(C)(C)COP(=O)(O)OP(=O)(O)OC[C@H]1O[C@@H](n2cnc3c(N)ncnc32)[C@H](O)[C@@H]1OP(=O)(O)O (some centres not stated) | – | – | 46.8 | 0.28 | – | – | – | – | – | – | – |
| CCC/C=C/C(O)C(F)C(=O)SCCNC(=O)CCNC(=O)[C@H](O)C(C)(C)COP(=O)(O)OP(=O)(O)OC[C@H]1O[C@@H](n2cnc3c(N)ncnc32)[C@H](O)[C@@H]1OP(=O)(O)O (some centres not stated) | 55.7 | 0.17 | 44.9 | 0.1 | – | – | – | – | – | – | – |
| B1 | – | – | – | – | 69.3 | 34.6 | 10.5 | 20 | 21.8 | 46.8 | 11.7 |
